From ChEMBL document CHEMBL4428023, “1,4-Dihydropyridines Active on the SIRT1/AMPK Pathway Ameliorate Skin Repair and Mitochondrial Function and Exhibit Inhibition of Proliferation in Cancer Cells” (J Med Chem, 2016)
Active and inactive are the calls of the source. No cut-off for these calls is given here.

Legend:
Mus musculus [1] = test: Wound healing activity in CD1 mouse assessed as increased wound closure at 1 uM administered topically on wound everyday for 14 days by biopsy punch assay; format: functional, organism-based
Summary of the method: (§1)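 Male CD1 mice, 8 weeks old, anaesthetized i.p. with medetomidine 1 mg/kg plus ketamine 75 mg/kg, then biopsy-punch wounded. Compound (1 µM) in 20 µL saline applied directly to the wound daily for 14 days; solvent-treated group as control. Epithelial gap and % wound closure followed over time.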

[2] = target: T1, NAD-dependent protein deacetylase sirtuin-1 (Homo sapiens) (UniProt Q96EB6); test: Activation of SIRT1 in […] at 1 uM by fluorimetric assay; format: cell-free; settings: HaCaT, TDE = time-dependent effect
T1 sequence (whole entry): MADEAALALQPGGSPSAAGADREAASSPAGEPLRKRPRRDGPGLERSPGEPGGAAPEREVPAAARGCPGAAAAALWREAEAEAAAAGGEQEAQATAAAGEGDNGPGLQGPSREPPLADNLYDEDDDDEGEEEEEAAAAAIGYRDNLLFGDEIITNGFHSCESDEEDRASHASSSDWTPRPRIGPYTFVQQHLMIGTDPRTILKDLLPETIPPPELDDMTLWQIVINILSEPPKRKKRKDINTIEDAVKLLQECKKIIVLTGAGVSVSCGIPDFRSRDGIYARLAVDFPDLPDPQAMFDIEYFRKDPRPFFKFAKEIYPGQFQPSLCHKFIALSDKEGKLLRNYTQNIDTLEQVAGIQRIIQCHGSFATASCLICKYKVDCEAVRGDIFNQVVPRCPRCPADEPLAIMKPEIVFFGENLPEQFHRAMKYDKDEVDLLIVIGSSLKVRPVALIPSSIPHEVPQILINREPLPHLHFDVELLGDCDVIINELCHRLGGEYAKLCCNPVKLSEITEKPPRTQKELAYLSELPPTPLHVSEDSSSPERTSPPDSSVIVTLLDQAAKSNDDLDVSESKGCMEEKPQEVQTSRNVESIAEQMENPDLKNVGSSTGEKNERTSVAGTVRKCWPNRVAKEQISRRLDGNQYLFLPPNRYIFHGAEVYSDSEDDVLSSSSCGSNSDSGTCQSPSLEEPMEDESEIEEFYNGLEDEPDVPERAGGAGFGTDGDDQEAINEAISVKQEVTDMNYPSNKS

HaCaT [3] = test: Activation of AMPK/SIRT1 in human HaCaT cells assessed as nitric oxide production incubated for 1 hr by DAF-2D staining-based fluorescence assay; format: cell-based
Summary of the method: (§2)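 HaCaT keratinocytes grown in DMEM with 10% FBS and antibiotics. Cells treated 1 h (single-point 1 µM; dose-response at 5, 25, 50 µM). 5 µM DAF-2D added to complete medium. Cells then washed in PBS, trypsinized and analysed by flow cytometry for DAF fluorescence (ex 485/em 538 nm). Read-out is % DAF-positive cells relative to DMSO control.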

Mus musculus [4] = test: Wound healing activity in CD1 mouse assessed as decrease in epithelial gap at 1 uM administered topically on wound everyday for 14 days by biopsy punch assay; format: functional, organism-based; summary of the method: as §1
[5] = target: T1, NAD-dependent protein deacetylase sirtuin-1 (Homo sapiens); test: Activation of full-length GST-tagged recombinant human SIRT1 assessed as enzyme activity obtained without subtraction of intrinsic fluorescence using p53-based untagged peptide as substrate at 50 uM after 30 mins by SIRTainty assay
[6] = target: T1, NAD-dependent protein deacetylase sirtuin-1 (Homo sapiens); test: Activation of SIRT1 in human HaCaT cells assessed as H4K16 deacetylation at 1 uM after 1 hr by Western blotting method; format: cell-based
Summary of the method: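 HaCaT cells treated 1 h at 1 µM, DMSO as solvent control. Cells lysed in Laemmli buffer and immunoblotted for acetyl-H4K16 (1:1000), with total histone H4 as loading control. Bands quantified by densitometry. At least three independent experiments.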

HaCaT [7] = test: Activation of AMPK/SIRT1 in human HaCaT cells assessed as nitric oxide production at 1 uM incubated for 1 hr by DAF-2D staining-based fluorescence assay; format: cell-based; summary of the method: as §2
[8] = target: T1, NAD-dependent protein deacetylase sirtuin-1 (Homo sapiens); test: Activation of full-length GST-tagged recombinant human SIRT1 assessed as enzyme activity obtained with subtraction of intrinsic fluorescence using p53-based untagged peptide as substrate at 50 uM after 30 mins by SIRTainty assay
[9] = target: 3',5'-cyclic-AMP phosphodiesterase 4D (Homo sapiens) (UniProt Q08499); test: Inhibition of recombinant human PDE4D assessed as phosphate release using cAMP as substrate at 50 uM after 60 mins by malachite green assay
Sequence of 3',5'-cyclic-AMP phosphodiesterase 4D (Homo sapiens) (Q08499 whole entry): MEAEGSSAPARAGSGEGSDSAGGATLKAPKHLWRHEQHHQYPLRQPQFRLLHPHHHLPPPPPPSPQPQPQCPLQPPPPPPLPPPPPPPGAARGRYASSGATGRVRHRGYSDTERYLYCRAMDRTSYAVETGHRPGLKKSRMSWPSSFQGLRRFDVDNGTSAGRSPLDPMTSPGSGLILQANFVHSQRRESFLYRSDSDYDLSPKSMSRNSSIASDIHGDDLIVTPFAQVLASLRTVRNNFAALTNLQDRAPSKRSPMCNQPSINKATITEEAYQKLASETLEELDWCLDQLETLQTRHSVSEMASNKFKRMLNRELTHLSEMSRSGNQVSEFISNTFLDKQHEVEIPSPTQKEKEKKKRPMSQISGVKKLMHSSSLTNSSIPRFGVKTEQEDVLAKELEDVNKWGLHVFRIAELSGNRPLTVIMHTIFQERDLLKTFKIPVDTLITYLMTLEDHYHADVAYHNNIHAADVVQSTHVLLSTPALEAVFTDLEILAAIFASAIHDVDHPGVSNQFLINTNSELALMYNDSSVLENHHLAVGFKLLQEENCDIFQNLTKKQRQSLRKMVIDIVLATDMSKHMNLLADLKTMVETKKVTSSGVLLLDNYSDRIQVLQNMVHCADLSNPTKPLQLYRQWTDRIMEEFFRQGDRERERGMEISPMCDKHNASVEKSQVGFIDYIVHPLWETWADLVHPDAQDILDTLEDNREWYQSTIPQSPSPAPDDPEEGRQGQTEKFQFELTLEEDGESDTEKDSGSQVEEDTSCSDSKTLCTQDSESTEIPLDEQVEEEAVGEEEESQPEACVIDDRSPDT
Summary of the method: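 Recombinant human PDE4D (20 mU) in 10 mM Tris-HCl pH 7.4 with cAMP substrate. Compounds at 50 µM in DMSO; rolipram 10 µM as positive control. Incubated 60 min at 37 °C, then phosphate release measured by malachite green absorbance at 620 nm. Mean of three determinations.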

C2C12 [10] = test: Activation of AMPK/SIRT1 in mouse C2C12 cells assessed as increase in mitochondrial density at 30 uM after 16 hrs by Mitotracker Green staining-based confocal microscopy; format: cell-based
Summary of the method: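 Murine C2C12 myoblasts plated on coverslips and grown overnight at 37 °C, 5% CO2. Then switched to serum-free HBSS, pH 7.4, and treated 16 h at 30 µM, alone or with 5 µM compound C or EX-527. Mitotracker Green (200 nM final) added for the last 30 min. Cells fixed in 4% paraformaldehyde, permeabilized and imaged by confocal microscopy, with settings fixed on untreated cells. Plate fluorescence also quantified.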

[11] = target: T1, NAD-dependent protein deacetylase sirtuin-1 (Homo sapiens); settings: HaCaT, 1 uM
C2C12 [12] = test: Activation of AMPK/SIRT1 in mouse C2C12 cells assessed as increase in mitochondrial density at 30 uM after 16 hrs by Mitotracker Green staining-based confocal microscopy in presence of compound C; format: cell-based
Summary of the method: (§3)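 C2C12 myoblasts plated overnight, then in serum-free HBSS pH 7.4 and treated 16 h at 30 µM, alone or with 5 µM inhibitor (EX-527 or compound C). Mitotracker Green at 200 nM final was added for the last 30 min. Cells were fixed in 4% paraformaldehyde, permeabilized with Triton X-100 and imaged by confocal microscopy with fixed settings. Alternatively, mitochondrial fluorescence was quantified in plates.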

C2C12 [13] = test: Activation of AMPK/SIRT1 in mouse C2C12 cells assessed as increase in mitochondrial density at 30 uM after 16 hrs by Mitotracker Green staining-based confocal microscopy in presence of EX-527; format: cell-based; summary of the method: as §3
Cavia porcellus [14] = organism: Cavia porcellus; test: Potency index, ratio of potency for test compound to potency for nifedipine for inhibition of calcium channel in guinea pig ileum longitudinal smooth muscle assessed as inhibition of calcium-induced contraction; format: tissue-based
Cavia porcellus [15] = organism: Cavia porcellus; test: Antagonist activity at calcium channel in guinea pig smooth muscle assessed as inhibition of calcium-induced contraction in K+-depolarized aortic strips at 50 uM
Summary of the method: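 Guinea-pig isolated aortic strips depolarized with 80 mM K+; read-out is percent inhibition of calcium-induced contraction.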

HaCaT [16] = test: Activation of AMPK/SIRT1 in human HaCaT cells assessed as nitric oxide production at 10 uM incubated for 1 hr in presence of compound C by DAF-2D staining-based fluorescence assay; format: cell-based
Summary of the method: (§4)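 HaCaT cells in DMEM with 10% FBS. DHP (10 µM) given for 1 h alone or together with 10 µM AMPK inhibitor compound C or 10 µM SIRT1 inhibitor EX-527. Intracellular NO read by flow cytometry after loading with 5 µM DAF-2D in medium (ex 485/em 538 nm). Expressed as % DAF-positive cells versus DMSO.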

HaCaT [17] = test: Activation of AMPK/SIRT1 in human HaCaT cells assessed as nitric oxide production at 10 uM incubated for 1 hr in presence of EX-527 by DAF-2D staining-based fluorescence assay; format: cell-based; summary of the method: as §4
LoVo = test: Antiproliferative activity against human LoVo cells assessed as cell viability after 72 hrs by MTT assay; format: functional, cell-based
Summary of the method: (§5)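 Cells grown in RPMI with 10% fetal calf serum and penicillin, seeded in sextuplicate at 3 × 10^3 cells/well. After 24 h, cells were exposed 72 h to 5–200 µM. Viability was measured by MTT and expressed as treated/untreated × 100. IC50 was calculated from three independent experiments, reported as mean ± SD.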

M14 = test: Antiproliferative activity against human M14 cells assessed as cell viability after 72 hrs by MTT assay; format: functional, cell-based; settings: M14, 72 h; summary of the method: as §5
Caov-3 cell line = test: Antiproliferative activity against human Caov3 cells assessed as cell viability after 72 hrs by MTT assay; format: functional, cell-based; settings: Caov-3, 72 h; summary of the method: as §5
HEY = test: Antiproliferative activity against human HEY cells assessed as cell viability after 72 hrs by MTT assay; format: functional, cell-based; summary of the method: as §5
NCI-H1299 = test: Antiproliferative activity against human NCI-H1299 cells assessed as cell viability after 72 hrs by MTT assay; format: functional, cell-based; settings: NCI-H1299, 72 h; summary of the method: as §5
[18] = target: T1, NAD-dependent protein deacetylase sirtuin-1 (Homo sapiens); test: Activation of SIRT1 in human M14 cells assessed as deacetylation of acetyl-H4K16 after 48 hrs by Western blotting method; format: cell-based
Summary of the method: (§6)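 M14 melanoma and H1299 lung cancer cells treated 48 h at 5, 10 and 20 µM. Total protein extracts immunoblotted for acetyl-H4K16, with β-actin as loading control. Detection by HRP secondary antibodies and enhanced chemiluminescence. Bands quantified by densitometry.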

A549 = test: Antiproliferative activity against human A549 cells assessed as cell viability after 72 hrs by MTT assay; format: functional, cell-based; settings: A549, 72 h; summary of the method: as §5
[19] = Antiproliferative activity against human SAN cells assessed as cell viability after 72 hrs by MTT assay; format: functional, cell-based; summary of the method: as §5
[20] = target: T1, NAD-dependent protein deacetylase sirtuin-1 (Homo sapiens); test: Activation of SIRT1 in human NCI-H1299 cells assessed as deacetylation of acetyl-H4K16 after 48 hrs by Western blotting method; format: cell-based; summary of the method: as §6
HT-29 = test: Antiproliferative activity against human HT-29 cells assessed as cell viability after 72 hrs by MTT assay; format: functional, cell-based; settings: HT-29, 72 h; summary of the method: as §5
SK-OV-3 = test: Antiproliferative activity against human SKOV3 cells assessed as cell viability after 72 hrs by MTT assay; format: functional, cell-based; settings: SK-OV-3, 72 h; summary of the method: as §5
A2780 = test: Antiproliferative activity against human A2780 cells assessed as cell viability after 72 hrs by MTT assay; format: functional, cell-based; settings: A2780, 72 h; summary of the method: as §5
[21] = Antagonist activity at calcium channel in guinea pig smooth muscle assessed as inhibition of calcium-induced contraction in K+-depolarized aortic strips; settings: Cavia porcellus
HaCaT [22] = test: Activation of AMPK/SIRT1 in human HaCaT cells assessed as nitric oxide production up to 50 uM incubated for 1 hr by DAF-2D staining-based fluorescence assay; format: cell-based
Summary of the method: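 HaCaT keratinocytes in DMEM with 10% FBS; treated 1 h (dose-response at 5, 25, 50 µM; screen at 1 µM), DMSO solvent control. 5 µM DAF-2D added to the medium; cells washed, trypsinized and analysed by flow cytometry. Read-out is % DAF-positive cells relative to DMSO.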

## CCOC(=O)C1=CN(Cc2ccccc2)C=C(C(=O)OCC)C1c1ccco1
Mus musculus [1]
  Activity: Active
[2]
  Activity: Tde
HaCaT [3]
  Activity: Dose-dependent effect
Mus musculus [4]
  Activity: Active
[5]
  Activity: 294%
[6]
  Activity: Active
HaCaT [7]
  Activity: Active
[8]
  Activity: 64%
[9]
  inhibition: inactive

## CCOC(=O)C1=CN(Cc2ccccc2)C=C(C(=O)OCC)C1c1ccccc1
[5]
  Activity: 217%
[6]
  Activity: Active
HaCaT [7]
  Activity: Active
[8]
  Activity: 164%
[9]
  inhibition: inactive

## O=C(O)C1=CN(Cc2ccccc2)C=C(C(=O)O)C1c1ccco1
[5]
  Activity: 41%
C2C12 [10]
  Activity: inactive
[8]
  Activity: 41%

## CC(NC(=O)c1ccccc1/N=C/c1c(O)ccc2ccccc12)c1ccccc1 (stereo not given)
[11]
  inhibition: Active

## CCOC(=O)C1=CN(Cc2ccccc2)C=C(C(=O)OCC)C1c1ccsc1
C2C12 [12]
  Activity: inactive
C2C12 [13]
  Activity: inactive
Mus musculus [1]
  Activity: Active
Cavia porcellus [14]
  Ratio: 266
[2]
  Activity: Tde
HaCaT [3]
  Activity: Dose-dependent effect
Cavia porcellus [15]
  inhibition: 13%
HaCaT [16]
  Activity: inactive
Mus musculus [4]
  Activity: Active
[5]
  Activity: 404%
HaCaT [17]
  Activity: inactive
[6]
  Activity: Active
C2C12 [10]
  Activity: Active
HaCaT [7]
  Activity: Active
[8]
  Activity: 126%
[9]
  inhibition: inactive

## CCOC(=O)C1=CN(Cc2ccccc2)C=C(C(=O)OCC)C1c1ccc(CN2CCN(C)CC2)cc1
LoVo
  IC50: 15 µM
M14
  IC50: 8 µM
Caov-3 cell line
  IC50: 24 µM
HEY
  IC50: 15 µM
NCI-H1299
  IC50: 24 µM
HaCaT [16]
  Activity: inactive
[18]
  Activity: Dose-dependent effect
[5]
  Activity: 152%
A549
  IC50: 20 µM
HaCaT [17]
  Activity: inactive
HaCaT [7]
  Activity: Active
[19]
  IC50: 16 µM
[20]
  Activity: Dose-dependent effect
HT-29
  IC50: 11 µM
[8]
  Activity: 68%
SK-OV-3
  IC50: 35 µM
A2780
  IC50: 10 µM

## COC(=O)C1=C(C)NC(C)=C(C(=O)OC)C1c1ccccc1[N+](=O)[O-] [NIFEDIPINE]
[21]
  IC50: 0.009 µM
HaCaT [22]
  Activity: inactive

## Oc1ccc(/C=C/c2cc(O)cc(O)c2)cc1
[2]
  Activity: Tde
[6]
  Activity: Active
